In PMC12570389 (RSC Advances, 2025):
Entries after “also recorded” stand apart in the source; their conditions may differ.

Legend:
CCR2 = conditions: Table S5C training set of 3D-QSAR; ref BindingDB; cited from earlier work
[1] = system: Human diploid fibroblasts (MRC-5); assay: CCK8 viability assay in TGF-β-induced pulmonary fibrosis cell model; format: cell-based
Outline: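 MRC-5 fibroblasts were seeded at 2000 cells/well and given TGF-β (10 ng mL−1) for 48 h to build the fibrosis model. Test compound was dissolved in DMSO, diluted in DMEM and applied at 0, 1, 1.25, 2.5, 5, 10, 25, 50 and 100 μmol for 48 h, with a reference antifibrotic as positive control. CCK8 (10% volume) was added, plates incubated 3 h in the dark, and A450 read.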

MRC-5 cells = assay: Hydroxyproline content in TGF-β-stimulated MRC-5 cells; format: cell-based, human; conditions: 17 (50 μM), 67 (100 μM), nintedanib (10 μM), 48 hours, vs TGF-β model
Outline: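 TGF-β (10 ng mL−1, 48 h) stimulated MRC-5 fibrosis model cells were then exposed to test compound at a single concentration (50 or 100 μM), or to a reference antifibrotic at 10 μM, for 48 h. Hydroxyproline content was compared with the TGF-β-stimulated model.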

COL1A1 = assay: RT-qPCR of COL1A1 mRNA in TGF-β-stimulated MRC-5 cells; format: cell-based, human; conditions: 17 (50 μM), 67 (100 μM), nintedanib (10 μM), 48 hours, vs TGF-β model

| SMILES | IC50 (CCR2) [nM] | proliferation / 48-hour cell inhibition rate (CCK8) ([1]; TGF-β (10 ng mL^−1) induced MRC-5, 48-hour drug treatment, 0-100 μmol) | cytotoxic effect on the pulmonary fibrosis cell model, comparison ([1]; TGF-β induced MRC-5, 48 h, CCK8) | hydroxyproline (MRC-5 cells) | expression of COL1A1 (COL1A1) |
| --- | --- | --- | --- | --- | --- |
| Cc1ccc(-c2ccc3c(c2)C=C(C(=O)Nc2ccc(C[N+](C)(C)C4CCOCC4)cc2)CCC3)cc1 [BDBM50088301] | 0.03 |  |  |  |  |
| COC(=O)c1ccc2c(c1)NC(=O)/C2=C(\Nc1ccc(N(C)C(=O)CN2CCN(C)CC2)cc1)c1ccccc1 [nintedanib] |  | effectively suppressed the proliferation; also recorded: concentration-dependent increase in their inhibitory effects | even stronger cytotoxic effect than compound 17 | significantly decreased | significantly decreased |
